Source: PubChem BioAssay
DDE Tn7 FP inh: inhibitors of Tn7 peptide binding to fibrin DD(E), primary screen, biochemical, fluorescence polarization, human fibrin, Tn7 probe | FP displacement of FITC-Tn7 peptide from fibrin DD(E); 0% = median of compound wells per plate | inhibition, % at 8.3 µM | 0.13% of 370,000 active | AID 720508, 2013;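 active = inhibition above the mean of compounds falling within the control limits plus 3 SD of them, cut at about 14% in these data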;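 note: 0% = plate median of compound wells and 100% = 10 µM Aha-Tn7 peptide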
Target sequence (P02675 whole entry, looked up): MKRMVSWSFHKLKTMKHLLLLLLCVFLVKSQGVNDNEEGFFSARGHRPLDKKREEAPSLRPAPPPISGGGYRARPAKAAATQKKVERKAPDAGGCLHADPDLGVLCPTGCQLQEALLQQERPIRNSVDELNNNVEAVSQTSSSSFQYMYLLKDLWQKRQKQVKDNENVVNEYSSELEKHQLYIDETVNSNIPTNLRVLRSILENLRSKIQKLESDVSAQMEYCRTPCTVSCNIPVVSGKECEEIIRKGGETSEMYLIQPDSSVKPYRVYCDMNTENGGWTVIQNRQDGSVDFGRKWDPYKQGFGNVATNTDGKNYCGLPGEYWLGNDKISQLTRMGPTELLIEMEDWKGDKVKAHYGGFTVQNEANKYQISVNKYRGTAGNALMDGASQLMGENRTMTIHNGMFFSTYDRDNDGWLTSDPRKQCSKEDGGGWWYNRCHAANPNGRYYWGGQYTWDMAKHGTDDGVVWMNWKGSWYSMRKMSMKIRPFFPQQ
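Test system – human fibrin DD(E) · Times – 10 min preincubation, 3 h with tracer, room temperature · Detection – fluorescence polarization of the labelled Tn7 tracer · Measure – percent inhibition normalized to high-control wells · Benchmarks – high control wells with 10 µM unlabelled Aha-Tn7 peptide (full inhibition) · Repeats – singlicate testing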
CAL PDZ FP-1: CAL PDZ peptide-binding inhibitors, primary screen, biochemical, fluorescence polarization, Cer-tagged CAL PDZ, HTS; 0.02% of 330,000 active; inhibition, % at 20 µM; purified CAL PDZ, TMR-peptide fluorescence polarization, 1 h; AID 504414, 2011;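 active = highest replicate inhibition of at least 40%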;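 note: plate controls were DMSO neutral control wells for no effect and unlabeled competitor peptide control wells for full effect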
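System: purified tagged CAL PDZ domain construct (CerCALP). Schedule: 1 h incubation at room temperature before polarization reading. Medium: 25 mM sodium phosphate pH 7.4, 150 mM NaCl, TCEP, IgG, Thesit. Read-out: percent inhibition from loss of millipolarization. Measured by: FP readout, S and P plane fluorescence. Probe or stimulus: fluorescent TMR peptide probe.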
Tn6 DDE FP: inhibitors of Tn6 peptide binding to fibrin DD(E), primary screen, biochemical, fluorescence polarization, human fibrin, Tn6 probe | Fibrin DD(E) TRITC-Tn6 fluorescence polarization displacement | inhibition, % at 8.3 µM | Fibrinogen beta chain (Homo sapiens), P02675 | 0.21% of 370,000 active;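 active = inhibition above a per-campaign cutoff: mean of compounds within control limits plus 3 SD, cut at about 15% in these data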;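 note: 0% = median of all compound wells on the plate and 100% = blocking peptide control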
CAL PDZ FP-2: untagged CAL PDZ binding inhibitors, primary screen, biochemical, fluorescence polarization, HTS; Golgi-associated PDZ and coiled-coil motif-containing protein (Homo sapiens), Q9HD26; purified CAL PDZ, TMR-peptide fluorescence polarization, 1 h; inhibition, % at 24.9 µM; 0.92% of 300,000 active; AID 602252, 2012;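 active = mean inhibition of at least 30% with at least half of replicates also reaching 30%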;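 note: 0% = DMSO neutral control and 100% = excess unlabeled competitor peptide PRC23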
Arrestin-AP2 inh: inhibitors of beta-arrestin/AP2 binding, primary screen, biochemical, GPCR trafficking, flow cytometry. FITC-arrestin peptide / GST-AP2 beads; AP2 beta2 appendage carries R879A mutation. inhibition, % at 10 µM. 0.31% of 340,000 active. AID 504490, 2011;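 active = inhibition above a set limit, near 3 SD of compounds lacking own fluorescence, cut at about 54% in these data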;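 note: plate controls were DMSO wells for no effect and 5 µM unlabelled arrestin peptide for full effect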
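system = GST-tagged AP2 beta2-adaptin appendage (R879A) on 4 µm glutathione beads | reagent = FITC-labelled arrestin peptide probe, 50 nM final | schedule = compound with beads 12 min RT, then probe 1 h RT | signal = HyperCyt-sampled flow cytometry, FL1 channel, ex 488/em 535 nm | read-out = percent response from loss of bead-bound FITC fluorescence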
The depositor's hits bear a star; . = not tested or not shown. An excerpt weighted towards active compounds, which were near 1.4% of everything screened.

SMILES | DDE Tn7 FP inh | CAL PDZ FP-1 | Tn6 DDE FP | CAL PDZ FP-2 | Arrestin-AP2 inh
O[C@H](COc1ccccc1)CN1CCC(C(O)(c2ccccc2)c2ccccc2)CC1 | -1.6 | . | -1.7 | . | .
O=C(CN1C(=O)c2ccccc2C1=O)NNC1=NS(=O)(=O)c2ccccc21 | 8.2 | -0.7 | 0.3 | 30.1* | -3.3
Cc1noc(C)c1COc1ccc(C(=O)N2CCN(S(=O)(=O)c3ccc(Cl)cc3)CC2)cc1 | -5.2 | -0.6 | 1.0 | 38.6* | -4.7
COC(=O)[C@H](C)NC(=O)[C@@H]1CC=C[C@@H]2CCN(CCc3ccccc3)C(=O)[C@@H]21 | 3.6 | . | 4.7 | . | .
Cc1ccc(-c2nc3ccccc3c(=O)o2)cc1 | -2.3 | 35.5 | -0.7 | 47.8* | 38.7
CCOC(=O)C1=C(COC(=O)CCS(=O)(=O)c2ccc(C)cc2)NC(=O)NC1C (stereo not given) | 4.1 | -3.4 | -3.1 | -0.9 | 12.7
COc1ccc(NC(=S)Nc2ccc(S(N)(=O)=O)cc2)c(OC)c1 | -0.5 | -1.1 | 4.9 | 36.7* | -14.8
Cn1cccc1C=NNC(=O)c1cc(-c2ccc(Cl)cc2)n[nH]1 | 5.0 | . | -0.7 | . | .
COc1ccc(/C=C/C(=O)OCC(=O)Nc2ccc(S(N)(=O)=O)cc2)cc1OC | -7.5 | -1.4 | -0.4 | 44.6* | -6.2
O=C(NC1CCCCN(Cc2ccc(Cl)cc2)C1=O)c1ccc(COc2ccccc2)cc1 (stereo not given) | 3.6 | . | -5.2 | . | .
CC(C)CCC(CCN1CCCC1)c1ccc2c(c1)OCO2 (stereo not given) | 2.5 | -1.0 | 2.6 | 74.4* | 8.2
O=C(CSc1nc2ccccc2nc1N1CCCC1)N1CCN(C(c2ccccc2)c2ccccc2)CC1 | 4.9 | . | 2.6 | . | .
CC(=O)O[C@@H]1CCC[C@@]2(C(=O)N(Cc3ccccc3)c3ccc(-c4c(C)noc4C)cc32)[C@H]1NC(=O)CCc1ccccc1 | -2.5 | . | -0.9 | . | .
CC(C)(C)S(=O)(=O)c1cnc2c(-c3ccsc3)cnn2c1N | -2.5 | 0.4 | -3.9 | 47.7* | 16.6
CCOC(=O)[C@@]12CN(C(=O)OC(C)(C)C)CC=C1N(Cc1ccc(OC)cc1)C(=O)[C@H]2CC(=O)N1CCN(C(=O)C2CC2)CC1 | 9.3 | . | 3.6 | . | .
COc1cccc(-c2cc(CNC(=O)[C@H]3O[C@@H](n4cnc(C(N)=O)n4)[C@H](O)[C@@H]3O)no2)c1 | -0.2 | . | 3.7 | . | .
CCOC(=O)[C@@]12CCCC=C1N(CCc1ccc(Cl)cc1)C(=O)[C@H]2CC(=O)NCCCCc1ccccc1 | 1.0 | . | -6.5 | . | .
OCCNc1ncnc2c1c(-c1ccccc1)c(-c1ccccc1)n2Cc1ccco1 | -5.3 | -1.8 | -6.9 | 65.8* | 9.6
CC(C)(CN1CCCC1)NC(=O)C1CCC(=O)N(CCCN2CCOCC2)C1 (stereo not given) | 1.9 | 0.4 | -0.6 | 91.9* | -8.3
O=C(N[C@@H](Cc1cccnc1)C(=O)N1CCC[C@H]1C(=O)NCCc1ccccc1Cl)C1CCCC1 | -8.1 | . | 15.1 | . | .
COc1ccc(CCN(Cc2cccs2)S(=O)(=O)c2ccc(F)cc2)cc1OC | 0.3 | . | 3.4 | . | .
Cc1cccc(C)c1N(CC(=O)N1CCOCC1)S(C)(=O)=O | 10.9 | . | 1.4 | 44.3* | 27.4
C[C@H](CO)N1C[C@H](C)[C@@H](CN(C)C(=O)Nc2ccc(C(F)(F)F)cc2)Oc2ccc(NC(=O)Nc3ccc(C(F)(F)F)cc3)cc2C1=O | -0.5 | -0.2 | 30.6* | -4.9 | -10.2
Cc1cccc(C(=O)Oc2ccc(/C=N/NC(=O)c3ccc(O)cc3)cc2)c1 | -0.2 | -0.5 | 11.6 | -2.2 | 34.0
CCOc1ccc(NC(=O)CN(C)C(=O)c2ccc3nc(CC)c(CC)nc3c2)cc1OCC | 2.1 | -0.1 | 0.7 | 39.0* | -1.2
SMILES | DDE Tn7 FP inh | CAL PDZ FP-1 | Tn6 DDE FP | CAL PDZ FP-2 | Arrestin-AP2 inh
CCCNC(=O)CCc1c(C)nc2nc(-c3cc(OC)cc(OC)c3)nn2c1C | 3.3 | -0.5 | 0.2 | 45.8* | 3.9
COCCSc1ncccc1-c1nc2ccccc2[nH]1 | 4.7 | . | -3.2 | . | .
CC(C)=NNC(=O)CN1C(=O)NC2NC(=O)NC21 (stereo not given) | -1.0 | -2.3 | 3.0 | 2.0 | -3.7
CCc1ccccc1NC(=O)CC1SCCNC1=O (stereo not given) | -5.7 | -1.4 | -2.0 | 32.0* | 9.9
CCOC(=O)N1CCN(C(=O)c2ccc3c(c2)sc2nc(-c4ccc(OC)cc4)cn23)CC1 | 5.3 | -0.9 | -1.1 | 38.2* | -7.1
CC(Oc1ccc(Cl)cc1C(N)=O)C(=O)N1CCc2ccccc21 (stereo not given) | 0.6 | 1.2 | 2.2 | 72.9* | -4.3
Cc1ccc(C(=O)C2C(=O)c3ccccc3C2=O)cc1 | 5.4 | -1.3 | -7.3 | -4.8 | -2.8
CCCc1ccc(C(=O)/C=C/N(C)C)cc1 | 0.7 | -3.8 | -3.1 | 53.3* | -10.8
Cc1ccc(NC(=S)NC(=O)C2CC2)cc1Cl | -4.0 | -3.5 | -3.0 | 51.8* | -8.1
NCC(O)COCCC12CC3CC(CC(C3)C1)C2 (stereo not given) | -5.7 | -1.7 | -2.5 | 38.9* | -8.5
CCOC(=O)CC[C@@]1(C(=O)OCC)C[C@@H](CC(=O)NCc2ccc(C)o2)C(=O)N2CCCC=C21 | -3.7 | . | 7.7 | . | .
CCN(C(=O)COC(=O)CCc1ccc(OC)cc1)c1c(N)n(Cc2ccccc2)c(=O)[nH]c1=O | 4.5 | -1.2 | 0.0 | 44.0* | 0.2
O=C(NCC(c1ccc(F)cc1)N1CCOCC1)c1ccccc1F (stereo not given) | -1.0 | -0.3 | -3.5 | -0.5 | 33.2
Cn1nc(C(=O)N2CCCC2)c2ccccc2c1=O | 10.2 | -0.4 | 3.1 | -3.3 | 3.2
CCOc1ccccc1C(=O)NCC(=O)OCC(=O)N1C(C)CCCC1C (stereo not given) | 0.5 | -0.4 | -2.5 | -1.3 | 0.8
CCN1CCCCC(NC(=O)c2ccc(F)cc2)C1=O (stereo not given) | 9.1 | . | 5.5 | . | .
COc1cc2c(cc1OC)CN(c1nc(-c3cccnc3)nc3ccccc13)CC2 | 3.9 | -5.3 | -5.8 | 70.7* | -0.5
CC(=O)NC(Cc1cc(C)ccc1C)C(=O)N1CCN(C(=O)c2ccc(Br)cc2)CC1 (stereo not given) | 4.8 | -1.0 | 2.7 | -3.2 | -8.7
COc1ccccc1C(=O)Oc1ccccc1C(=O)Nc1ccccc1 | -0.2 | -0.6 | -0.5 | 73.6* | -11.2
O=S(=O)(CC(O)CS(=O)(=O)c1ccc(Cl)cc1)c1ccccc1 (stereo not given) | 0.9 | 0.2 | 0.6 | 41.6* | -4.1
Cc1csc(NC(=O)CSc2nnc(-c3ccncc3)o2)n1 | 1.9 | -0.6 | 16.6* | . | -5.6
